Source: ChEMBL document CHEMBL1149761, “New triazole and triazolothiadiazine derivatives as possible antimicrobial agents” (2008)
≈ marks a conversion by molar mass, not a printed value.

Assays:
Staphylococcus aureus = test: Antibacterial activity against Staphylococcus aureus NRRL B-767 by microdilution broth susceptibility assay; assay type: functional
Micrococcus luteus = test: Antibacterial activity against Micrococcus luteus NRLL B-4375 by microdilution broth susceptibility assay; assay type: functional
Escherichia coli = test: Antibacterial activity against Escherichia coli NRRL B-3704 by microdilution broth susceptibility assay; assay type: functional
Nakaseomyces glabratus = test: Antifungal activity against Candida glabrata isolate by broth dilution antifungal susceptibility test; assay type: functional
Procedure, shortened: (§1)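 Clinical Candida isolates obtained from Osmangazi University, Faculty of Medicine. Tested by the microbroth dilution method alongside bacterial strains.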

Proteus vulgaris = test: Antibacterial activity against Proteus vulgaris NRRL B-123 by microdilution broth susceptibility assay; assay type: functional
Candida albicans = test: Antifungal activity against Candida albicans isolate by broth dilution antifungal susceptibility test; assay type: functional; procedure, shortened: as §1
Bacillus cereus = test: Antibacterial activity against Bacillus cereus NRRL B-3711 by microdilution broth susceptibility assay; assay type: functional
Salmonella typhimurium = test: Antibacterial activity against Salmonella Typhimurium NRRL B-4420 by microdilution broth susceptibility assay; assay type: functional, Salmonella enterica subsp. enterica serovar Typhimurium; conditions: Salmonella enterica

Row | Structure (SMILES) | MIC (Staphylococcus aureus) | MIC (Micrococcus luteus) | MIC (Escherichia coli) | MIC (Nakaseomyces glabratus) | MIC (Proteus vulgaris) | MIC (Candida albicans) | MIC (Bacillus cereus) | MIC (Salmonella typhimurium)
1 | Cc1ccc(C2=Nn3c(Cc4c[nH]c5ccccc45)nnc3SC2)cc1 | 125 µg/mL (≈ 348 µM) | 62.5 µg/mL (≈ 174 µM) | 125 µg/mL (≈ 348 µM) | 62.5 µg/mL (≈ 174 µM) | 125 µg/mL (≈ 348 µM) | 250 µg/mL (≈ 695 µM) | 250 µg/mL (≈ 695 µM) | 62.5 µg/mL (≈ 174 µM)
2 | O=[N+]([O-])c1ccc(C2=Nn3c(Cc4c[nH]c5ccccc45)nnc3SC2)cc1 | 125 µg/mL (≈ 320 µM) | 125 µg/mL (≈ 320 µM) | 125 µg/mL (≈ 320 µM) | 125 µg/mL (≈ 320 µM) | 125 µg/mL (≈ 320 µM) | 125 µg/mL (≈ 320 µM) | 250 µg/mL (≈ 640 µM) | 250 µg/mL (≈ 640 µM)
3 | c1ccc(C2=Nn3c(Cc4c[nH]c5ccccc45)nnc3SC2)cc1 | 62.5 µg/mL (≈ 181 µM) | 62.5 µg/mL (≈ 181 µM) | 250 µg/mL (≈ 724 µM) | 125 µg/mL (≈ 362 µM) | 62.5 µg/mL (≈ 181 µM) | 125 µg/mL (≈ 362 µM) | 125 µg/mL (≈ 362 µM) | 62.5 µg/mL (≈ 181 µM)
4 | S=c1[nH]nc(Cc2c[nH]c3ccccc23)n1/N=C/c1ccccc1 | 125 µg/mL (≈ 375 µM) | 250 µg/mL (≈ 750 µM) | 125 µg/mL (≈ 375 µM) | 125 µg/mL (≈ 375 µM) | 62.5 µg/mL (≈ 187 µM) | 125 µg/mL (≈ 375 µM) | 250 µg/mL (≈ 750 µM) | 62.5 µg/mL (≈ 187 µM)
5 | Clc1ccc(C2=Nn3c(Cc4c[nH]c5ccccc45)nnc3SC2)cc1 | 125 µg/mL (≈ 329 µM) | 62.5 µg/mL (≈ 165 µM) | 125 µg/mL (≈ 329 µM) | 250 µg/mL (≈ 658 µM) | 250 µg/mL (≈ 658 µM) | 125 µg/mL (≈ 329 µM) | 125 µg/mL (≈ 329 µM) | 125 µg/mL (≈ 329 µM)
6 | Cc1ccc(/C=N/n2c(Cc3c[nH]c4ccccc34)n[nH]c2=S)cc1 | 125 µg/mL (≈ 360 µM) | 62.5 µg/mL (≈ 180 µM) | 250 µg/mL (≈ 720 µM) | 125 µg/mL (≈ 360 µM) | 62.5 µg/mL (≈ 180 µM) | 250 µg/mL (≈ 720 µM) | 125 µg/mL (≈ 360 µM) | 125 µg/mL (≈ 360 µM)
7 | CN(C)c1ccc(/C=N/n2c(Cc3c[nH]c4ccccc34)n[nH]c2=S)cc1 | 250 µg/mL (≈ 664 µM) | 125 µg/mL (≈ 332 µM) | 125 µg/mL (≈ 332 µM) | 250 µg/mL (≈ 664 µM) | 125 µg/mL (≈ 332 µM) | 250 µg/mL (≈ 664 µM) | 125 µg/mL (≈ 332 µM) | 62.5 µg/mL (≈ 166 µM)
8 | CN(C)c1ccc(C2=Nn3c(Cc4c[nH]c5ccccc45)nnc3SC2)cc1 | 250 µg/mL (≈ 644 µM) | 62.5 µg/mL (≈ 161 µM) | 125 µg/mL (≈ 322 µM) | 250 µg/mL (≈ 644 µM) | 125 µg/mL (≈ 322 µM) | 125 µg/mL (≈ 322 µM) | 125 µg/mL (≈ 322 µM) | 12.5 µg/mL (≈ 32.2 µM)
9 | O=[N+]([O-])c1ccc(/C=N/n2c(Cc3c[nH]c4ccccc34)n[nH]c2=S)cc1 | 250 µg/mL (≈ 661 µM) | 125 µg/mL (≈ 330 µM) | 125 µg/mL (≈ 330 µM) | 125 µg/mL (≈ 330 µM) | 125 µg/mL (≈ 330 µM) | 125 µg/mL (≈ 330 µM) | 250 µg/mL (≈ 661 µM) | 125 µg/mL (≈ 330 µM)
10 | S=c1[nH]nc(Cc2c[nH]c3ccccc23)n1/N=C/c1ccc(Cl)cc1 | 125 µg/mL (≈ 340 µM) | 62.5 µg/mL (≈ 170 µM) | 125 µg/mL (≈ 340 µM) | 250 µg/mL (≈ 680 µM) | 125 µg/mL (≈ 340 µM) | 125 µg/mL (≈ 340 µM) | 250 µg/mL (≈ 680 µM) | 62.5 µg/mL (≈ 170 µM)
11 | O=C(N[C@H](CO)[C@H](O)c1ccc([N+](=O)[O-])cc1)C(Cl)Cl [CHLORAMPHENICOL] | 62.5 µg/mL (≈ 193 µM) | 1.95 µg/mL (≈ 6.03 µM) | 62.5 µg/mL (≈ 193 µM) |  | 0.97 µg/mL (≈ 3 µM) |  | 125 µg/mL (≈ 387 µM) | 0.97 µg/mL (≈ 3 µM)
12 | CC(=O)N1CCN(c2ccc(OCC3COC(Cn4ccnc4)(c4ccc(Cl)cc4Cl)O3)cc2)CC1 (stereo not drawn) [KETOCONAZOLE] |  |  |  | 62.5 µg/mL (≈ 118 µM) |  | 62.5 µg/mL (≈ 118 µM) |  | 
